Active and inactive are the calls of the source. No cut-off for these calls is given here.
Tests used:
Danio rerio [1] = organism: Danio rerio; experiment: Antidiabetic retinopathic activity in zebrafish flk:EGFP transgenic embryo assessed as reduction of high glucose-induced dilation of hyaloidretinal vessels at 20 uM treated 1 day postfertilization to 6 days postfertilization relative to control; type: functional; design: scale not given: the % may be the effect or the level left
Outline: (§1)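 flk:EGFP transgenic embryos, five per well, were kept from 1 dpf in egg water with 30 mM glucose plus compound (10 or 20 μM) until 6 dpf. They were then fixed in 4% PFA, and lenses were isolated with the optic disc up and imaged by fluorescence. Diameters were taken in 3–4 main branches up to the first sub-branch. Percentage inhibition = [1 − (Tn − Cav)/(HGav − Cav)] × 100, from three independent experiments.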

[2] = Antiglycation activity assessed as inhibition of advanced glycation end product formation after 7 days by spectrofluorometric analysis; type: physicochemical
Outline: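 Bovine serum albumin (10 mg/mL) in 50 mM phosphate buffer pH 7.4 with 0.02% sodium azide was mixed with 0.2 M fructose/glucose solution and serially diluted compound, with aminoguanidine as positive control. Samples were incubated 7 days at 37 °C and fluorescence read at ex 350/em 450 nm, in triplicate. IC50 came from least-squares regression of log concentration against remaining activity.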

Danio rerio [3] = organism: Danio rerio; experiment: Antidiabetic retinopathic activity in zebrafish flk:EGFP transgenic embryo assessed as reduction of high glucose-induced dilation of hyaloidretinal vessels at 10 to 20 uM treated 1 day post fertilization to 6 days post fertilization; type: functional, organism-based; outline: as §1
Danio rerio [4] = organism: Danio rerio; experiment: Toxicity in zebrafish flk:EGFP transgenic embryo at 10 to 20 uM treated 1 day post fertilization to 6 days post fertilization; type: organism-based; conditions: in vivo
Danio rerio [5] = organism: Danio rerio; experiment: Antidiabetic retinopathic activity in zebrafish flk:EGFP transgenic embryo assessed as reduction of high glucose-induced dilation of hyaloidretinal vessels at 10 uM treated 1 day postfertilization to 6 days postfertilization relative to control; type: functional; design: scale not given: the % may be the effect or the level left; outline: as §1

| SMILES | IC50 [2] [µM] | Activity (Danio rerio [1]) [%] | Activity (Danio rerio [3]) | Activity (Danio rerio [4]) | Activity (Danio rerio [5]) [%] |
| --- | --- | --- | --- | --- | --- |
| N=C(N)NN [PIMAGEDINE] | 966 |  |  |  |  |
| Oc1cc(O)c2c(c1)O[C@H](c1ccc(O)c(O)c1)[C@H](O)C2 [(-)-EPICATECHIN] | 13.6 |  |  |  |  |
| OC[C@H]1O[C@@H](O[C@@H]2Cc3c(O)cc4c(c3O[C@H]2c2ccc(O)cc2)[C@@H]2c3c(O)cc(O)cc3O[C@](c3ccc(O)cc3)(O4)[C@H]2O)[C@H](O)[C@@H](O)[C@@H]1O | 32.1 |  | Active |  |  |
| O=C(O[C@@H]1Cc2c(O)cc(O)cc2O[C@@H]1c1ccc(O)c(O)c1)c1cc(O)c(O)c(O)c1 [EPICATECHIN GALLATE] | 15.1 |  |  |  |  |

Now from value to molecule, other results behind:

| IC50 [2] [µM] | SMILES | Activity (Danio rerio [1]) [%] | Activity (Danio rerio [3]) | Activity (Danio rerio [4]) | Activity (Danio rerio [5]) [%] |
| --- | --- | --- | --- | --- | --- |
| 14.1 | Oc1ccc([C@@]23Oc4cc(O)cc(O)c4[C@@H](c4c(cc(O)c5c4O[C@H](c4ccc(O)c(O)c4)[C@@H](O)C5)O2)[C@@H]3O)cc1 | 104 |  |  |  |
| 33.5 | Oc1ccc([C@H]2Oc3c(c(O)cc4c3[C@@H]3c5c(O)cc(O)cc5O[C@](c5ccc(O)cc5)(O4)[C@H]3O)C[C@@H]2O)cc1 |  | Active |  |  |
| 34.7 | Oc1ccc([C@@H]2Oc3c(c(O)cc4c3[C@@H]3c5c(O)cc(O)cc5O[C@](c5ccc(O)cc5)(O4)[C@H]3O)C[C@H]2O)cc1 |  | Active |  |  |
| 17.4 | Oc1ccc([C@@H]2Oc3c(c(O)cc4c3[C@@H]3c5c(O)cc6c(c5O[C@](c5ccc(O)c(O)c5)(O4)[C@H]3O)[C@@H]3c4c(O)cc(O)cc4O[C@](c4ccc(O)cc4)(O6)[C@H]3O)C[C@H]2O)cc1 | 164.1 |  | Non-toxic | 157.7 |
| 39.8 | Oc1ccc([C@@H]2Oc3c(c(O)cc4c3[C@@H]3c5c(O)cc6c(c5O[C@](c5ccc(O)cc5)(O4)[C@H]3O)[C@@H]3c4c(O)cc(O)cc4O[C@](c4ccc(O)cc4)(O6)[C@H]3O)C[C@H]2O)cc1 |  | Active |  |  |

From ChEMBL document CHEMBL2429848, “Proanthocyanidins from Spenceria ramalana and their effects on AGE formation in vitro and hyaloid-retinal vessel dilation in larval zebrafish in vivo” (J Nat Prod, 2013)
